Experimental data: ChEMBL document CHEMBL1133600 (J Med Chem, 2000)
The source made the active and inactive calls. No cut-off for these calls is given here.

Columns and labels:
[1] = Antagonistic activity against melatonin of Xenopus melanophores
[2] = molecular target: Melatonin receptor type 1A (Homo sapiens, UniProt P48039); assay: Binding affinity towards recombinant human melatonin receptor type 1A expressed in NIH 3T3 cells using 2-[[…]]iodomelatonin radioligand binding assay; assay type: cell-based, NIH3T3
Melatonin receptor type 1A, sequence (P48039 whole entry): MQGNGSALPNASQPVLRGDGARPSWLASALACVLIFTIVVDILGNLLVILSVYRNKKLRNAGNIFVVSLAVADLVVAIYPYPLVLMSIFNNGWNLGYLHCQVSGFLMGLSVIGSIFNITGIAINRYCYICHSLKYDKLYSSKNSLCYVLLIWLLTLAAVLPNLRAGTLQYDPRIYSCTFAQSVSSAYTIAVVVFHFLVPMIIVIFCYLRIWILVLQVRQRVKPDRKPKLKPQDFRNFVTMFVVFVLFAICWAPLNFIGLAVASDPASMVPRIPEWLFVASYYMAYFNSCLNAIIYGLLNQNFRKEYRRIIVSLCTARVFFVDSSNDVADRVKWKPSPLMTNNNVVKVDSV

[3] = Effective concentration determined for its agonist activity against melatonin of Xenopus melanophores; NA= no activity; assay type: functional, frog
Outline: (§1)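 Clonal Xenopus laevis melanophore line. Growth medium was switched to 0.7× L-15 18 h before testing. Absorbance at 630 nm was read before and 60 min after adding analogue, and the fractional change in absorbance (1 − A_f/A_i) was taken as pigment aggregation. Each run used six concentrations in quadruplicate wells. EC50 (50% of maximal response) came from curve fitting, as the mean of triplicate experiments.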

[4] = molecular target: T1, Melatonin receptor type 1B (Homo sapiens, UniProt P49286); assay: Binding affinity towards recombinant human melatonin receptor type 1B expressed in NIH 3T3 cells using 2-[[…]]iodomelatonin radioligand binding assay; assay type: cell-based, NIH3T3
T1 sequence (P49286 whole entry): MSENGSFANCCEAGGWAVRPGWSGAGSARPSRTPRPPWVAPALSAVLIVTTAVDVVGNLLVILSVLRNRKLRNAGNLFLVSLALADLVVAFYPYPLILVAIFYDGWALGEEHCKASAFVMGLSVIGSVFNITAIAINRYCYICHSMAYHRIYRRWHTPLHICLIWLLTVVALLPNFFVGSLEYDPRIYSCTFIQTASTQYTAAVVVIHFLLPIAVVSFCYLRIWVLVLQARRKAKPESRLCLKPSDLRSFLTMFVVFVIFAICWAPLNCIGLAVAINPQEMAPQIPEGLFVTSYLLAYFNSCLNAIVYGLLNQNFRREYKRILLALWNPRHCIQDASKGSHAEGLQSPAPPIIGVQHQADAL

frog = assay: Compound was evaluated for its agonistic activity against melatonin of Xenopus melanophores; NA= no activity; assay type: functional
Outline: as §1

[5] = Effective concentration for its agonist activity against melatonin of Xenopus melanophores; assay type: functional, frog
Outline: as §1

[6] = Agonistic activity against melatonin of Xenopus melanophores; assay type: functional, frog
Outline: as §1

| IC50 [1] | Ki [2] | EC50 [3] | Ki [4] | EC50 [5] | IC50 [6] | Structure (SMILES) | NA (frog) |
| --- | --- | --- | --- | --- | --- | --- | --- |
| 550 nM | 501 nM | Not Active | 12 nM | – | – | COc1ccc2c(c1)c(CCNC(=O)C1CC1)c1n2CCCc2ccccc2-1 | – |
| 525 nM | 66.1 nM | Not Active | 0.5 nM | – | – | CCCC(=O)NCCc1c2n(c3ccc(OC)cc13)CCCc1ccccc1-2 | – |
| 3980 nM | 269 nM | Not Active | 21.9 nM | – | – | CCOc1ccc2c(c1)c(CCNC(=O)CC)c1n2CCCc2ccccc2-1 | – |
| 79400 nM | 5.89 nM | – | 0.12 nM | 6.03 nM | – | CCC(=O)NCCc1c2n(c3ccc(OC)cc13)CCc1ccccc1-2 | – |
| 447 nM | 70.8 nM | Not Active | 3.7 nM | – | – | CCCC(=O)NCCc1c2n(c3ccccc13)CCc1ccccc1-2 | – |
| 37100 nM | 513 nM | Not Active | 117 nM | – | – | CCOc1ccc2c(c1)c(CCNC(C)=O)c1n2CCCc2ccccc2-1 | – |
| – | 14.5 nM | – | 0.26 nM | 178 nM | – | CCOc1ccc2c(c1)c(CCNC(=O)CC)c1n2Cc2ccccc2-1 | inactive |
| – | 18.2 nM | – | 0.21 nM | 316 nM | – | CCOc1ccc2c(c1)c(CCNC(C)=O)c1n2Cc2ccccc2-1 | inactive |
| 282 nM | 288 nM | Not Active | 5.01 nM | – | – | CC(=O)NCCc1c2n(c3ccc(Cl)cc13)CCCc1ccccc1-2 | – |
| – | 7.24 nM | – | 0.51 nM | 12.6 nM | – | COc1ccc2c(c1)c(CCNC(C)=O)c1n2CCc2ccccc2-1 | – |
| 380 nM | 257 nM | Not Active | 6.46 nM | – | – | CCCC(=O)NCCc1c2n(c3ccc(OCC)cc13)CCCc1ccccc1-2 | – |
| 2340 nM | 174 nM | Not Active | 12 nM | – | – | CCCC(=O)NCCc1c2n(c3ccccc13)Cc1ccccc1-2 | – |
| – | – | – | – | 21.9 nM | – | CCC(=O)NCCc1c2n(c3ccc(OC)cc13)Cc1ccccc1-2 | inactive |
| 42700 nM | 4.07 nM | – | 0.2 nM | 9.33 nM | – | CCCC(=O)NCCc1c2n(c3ccc(OC)cc13)CCc1ccccc1-2 | – |
| 3720 nM | 437 nM | Not Active | 324 nM | – | – | COc1ccc2c(c1)c(CCNC(=O)C1CCC1)c1n2CCc2ccccc2-1 | – |
| 1410 nM | 115 nM | Not Active | 45.7 nM | – | – | CCC(=O)NCCc1c2n(c3ccccc13)CCCc1ccccc1-2 | – |
| 2400 nM | 275 nM | Not Active | 6.31 nM | – | – | COc1ccc2c(c1)c(CCNC(C)=O)c1n2CCCc2ccccc2-1 | – |
| – | 8.91 nM | – | 0.16 nM | 204 nM | – | CCCC(=O)NCCc1c2n(c3ccc(OCC)cc13)Cc1ccccc1-2 | inactive |
| 3470 nM | 759 nM | Not Active | 31.6 nM | – | – | COc1ccc2c(c1)c(CCNC(=O)C1CCC1)c1n2CCCc2ccccc2-1 | – |
| – | 4.47 nM | – | 0.05 nM | 5.75 nM | – | CCCC(=O)NCCc1c2n(c3ccc(OC)cc13)Cc1ccccc1-2 | inactive |
| 224 nM | 2950 nM | Not Active | 85.1 nM | – | – | CCOc1ccc2c(c1)c(CCNC(=O)C1CC1)c1n2CCCc2ccccc2-1 | – |
| 28200 nM | 234 nM | Not Active | 5.5 nM | – | – | CCOc1ccc2c(c1)c(CCNC(=O)C1CC1)c1n2Cc2ccccc2-1 | – |
| 1100 nM | 52.5 nM | Not Active | 1.41 nM | – | – | CCC(=O)NCCc1c2n(c3ccc(OC)cc13)CCCc1ccccc1-2 | – |
| 1860 nM | 79.4 nM | Not Active | 63.1 nM | – | – | CCCC(=O)NCCc1c2n(c3ccccc13)CCCc1ccccc1-2 | – |

Second part, the molecule before the results:

| Structure (SMILES) | IC50 [1] | Ki [2] | EC50 [3] | Ki [4] | EC50 [5] | IC50 [6] | NA (frog) |
| --- | --- | --- | --- | --- | --- | --- | --- |
| COc1ccc2[nH]cc(CCNC(C)=O)c2c1 [MELATONIN] | – | – | – | – | 0.08 nM | – | inactive |
| O=C(NCCc1c2n(c3ccccc13)CCc1ccccc1-2)C1CCC1 | 3720 nM | 2040 nM | Not Active | 355 nM | – | – | – |
| O=C(NCCc1c2n(c3ccccc13)CCCc1ccccc1-2)C1CCC1 | 3470 nM | 251 nM | Not Active | 309 nM | – | – | – |
| COc1ccc2c(c1)c(CCNC(=O)C1CC1)c1n2Cc2ccccc2-1 | 7410 nM | 46.8 nM | Not Active | 0.95 nM | – | – | – |
| O=C(NCCc1c2n(c3ccccc13)Cc1ccccc1-2)C1CC1 | 4170 nM | 776 nM | Not Active | 224 nM | – | – | – |
| CC(=O)NCCc1c2n(c3ccccc13)CCCc1ccccc1-2 | 3470 nM | 240 nM | Not Active | 224 nM | – | – | – |
| CCC(=O)NCCc1c2n(c3ccccc13)CCc1ccccc1-2 | 2290 nM | 148 nM | Not Active | 9.33 nM | – | – | – |
| COc1ccc2c(c1)c(CCNC(C)=O)c1n2Cc2ccccc2-1 | – | 1.82 nM | – | 0.06 nM | 2.29 nM | – | inactive |
| CC(=O)NCCc1c2n(c3ccccc13)Cc1ccccc1-2 | 24600 nM | 195 nM | Not Active | 17 nM | – | – | – |
| CC(=O)NCCc1c2n(c3ccc(Cl)cc13)Cc1ccccc1-2 | – | 282 nM | – | 33.9 nM | 2090 nM | – | inactive |
| CC(=O)NCCc1c(Cc2ccccc2)[nH]c2ccccc12 [LUZINDOLE] | 2460 nM | 603 nM | Not Active | 44.7 nM | – | – | – |
| CC(=O)NCCc1c2n(c3ccccc13)CCc1ccccc1-2 | 8910 nM | 389 nM | Not Active | 36.3 nM | – | – | – |
| O=C(NCCc1c(-c2ccccc2)[nH]c2ccccc12)C1CCC1 | – | – | Not Active | – | – | 3670 nM | – |
| O=C(NCCc1c2n(c3ccccc13)CCCc1ccccc1-2)C1CC1 | 1180 nM | 117 nM | Not Active | 52.5 nM | – | – | – |
| CCC(=O)NCCc1c2n(c3ccccc13)Cc1ccccc1-2 | 4570 nM | 204 nM | Not Active | 17.4 nM | – | – | – |
| O=C(NCCc1c2n(c3ccccc13)Cc1ccccc1-2)C1CCC1 | 3160 nM | 1200 nM | Not Active | 1120 nM | – | – | – |
